≈ marks a conversion by molar mass, not a printed value.
Key:
[1] = tested on: Staphylococcus aureus; experiment: Antibacterial activity against methicillin-resistant Staphylococcus aureus BAA-1707 assessed as bacterial growth inhibition incubated for 16 hrs by broth microdilution susceptibility test; type: functional
Summary of the method: (§1)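 CLSI broth microdilution with 11 twofold dilutions (0.05–50 μM). About 10^5 cells per well from a log-phase culture. DMSO vehicle up to 0.5% v/v. At least three independent experiments.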

[2] = tested on: Staphylococcus aureus; experiment: Antibacterial activity against methicillin-resistant Staphylococcus aureus BAA-44 assessed as bacterial growth inhibition incubated for 16 hrs by broth microdilution susceptibility test; type: functional
Summary of the method: (§2)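 CLSI broth microdilution with 11 twofold dilutions (0.05–50 μM). Medium was LB for the staphylococci and BHI for VRE 700221. About 10^5 cells per well from a log-phase culture. […] DMSO vehicle up to 0.5% v/v. At least three independent experiments.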

[3] = tested on: Staphylococcus epidermidis; experiment: Antibacterial activity against methicillin-resistant Staphylococcus epidermidis ATCC 35984 assessed as bacterial growth inhibition incubated for 16 hrs by broth microdilution susceptibility test; type: functional; summary of the method: as §1
[4] = tested on: Enterococcus faecium; experiment: Antibacterial activity against vancomycin-resistant Enterococcus faecium ATCC 700221 assessed as bacterial growth inhibition incubated for 16 hrs by broth microdilution susceptibility test; type: functional; summary of the method: as §2
[5] = tested on: HeLa; experiment: Cytotoxicity against human HeLa cells assessed as reduction in cell viability incubated for 24 hrs by LDH release assay; type: toxicity, cell-based
Summary of the method: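 HeLa cells in DMEM with 10% FBS, treated at 70–80% confluence with 25, 50 and 100 μM for 24 h. LDH in supernatant measured by 30 min reaction at room temperature, then stop solution and absorbance at 490 nm. Controls: 2% Triton X-100 (maximum), medium only, DMSO vehicle. Three independent experiments.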

[6] = tested on: Staphylococcus aureus; experiment: Bactericidal activity against methicillin-resistant Staphylococcus aureus BAA-1707 planktonic cells assessed as planktonic eradication incubated for 24 hrs followed by incubation for overnight in fresh medium by Calgary biofilm device assay; type: functional
Summary of the method: (§3)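 Calgary biofilm device. Biofilms grown 24 h at 37 °C in TSB with 0.5% glucose, then challenged 24 h with twofold compound dilutions. 20 μL of challenge medium transferred into fresh TSB with 0.5% glucose and incubated overnight at 37 °C. MBC is the concentration with no visible turbidity. At least three independent experiments.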

[7] = tested on: Staphylococcus aureus; experiment: Antibiofilm activity against methicillin-resistant Staphylococcus aureus BAA-1707 biofilms assessed as biofilm eradication incubated for 24 hrs followed by incubation for 24 hrs in fresh medium by Calgary biofilm device assay; type: functional
Summary of the method: (§4)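 Calgary biofilm device. Mid-log culture diluted 1000-fold in TSB with 0.5% glucose; biofilms grown on pegs 24 h at 37 °C. Pegs washed and challenged with twofold compound dilutions for 24 h at 37 °C, then moved to fresh medium for 24 h. MBEC is the lowest concentration leaving wells non-turbid. At least three independent experiments.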

[8] = tested on: Erythrocyte; experiment: Hemolytic activity against human RBC at 200 uM measured after 1 hr; type: toxicity, cell-based
Summary of the method: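 2% hRBCs exposed to compound at 200 μM final, added from DMSO stock, for 1 h at 37 °C. Supernatant OD read at 405 nm. Hemolysis normalized between DMSO (0%) and Triton X (100%); three independent experiments.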

[9] = tested on: Enterococcus faecalis; experiment: Antibacterial activity against Enterococcus faecalis OG1RF ATCC 47077 assessed as bacterial growth inhibition incubated for 16 hrs by broth microdilution susceptibility test; type: functional
[10] = tested on: Staphylococcus epidermidis; experiment: Bactericidal activity against methicillin-resistant Staphylococcus epidermidis ATCC 35984 planktonic cells assessed as planktonic eradication incubated for 24 hrs followed by incubation for overnight in fresh medium by Calgary biofilm device assay; type: functional; summary of the method: as §3
[11] = tested on: Staphylococcus epidermidis; experiment: Antibiofilm activity against methicillin-resistant Staphylococcus epidermidis ATCC 35984 biofilms assessed as biofilm eradication incubated for 24 hrs followed by incubation for 24 hrs in fresh medium by Calgary biofilm device assay; type: functional; summary of the method: as §4
[12] = tested on: Enterococcus faecium; experiment: Bactericidal activity against methicillin-resistant vancomycin-resistant Enterococcus faecium ATCC 700221 planktonic cells assessed as planktonic eradication incubated for 24 hrs followed by incubation for overnight in fresh medium by Calgary biofilm device assay; type: functional; summary of the method: as §3
[13] = tested on: Enterococcus faecium; experiment: Antibiofilm activity against methicillin-resistant vancomycin-resistant Enterococcus faecium ATCC 700221 biofilms assessed as biofilm eradication incubated for 24 hrs followed by incubation for 24 hrs in fresh medium by Calgary biofilm device assay; type: functional; summary of the method: as §4
[14] = tested on: Enterococcus faecalis; experiment: Bactericidal activity against […] Enterococcus faecalis OG1RF ATCC 47077 planktonic cells assessed as planktonic eradication incubated for 24 hrs followed by incubation for overnight in fresh medium by Calgary biofilm device assay; type: functional
Summary of the method: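 Calgary biofilm device in BHI. Biofilms grown 24 h at 37 °C and challenged 24 h with twofold compound dilutions. Challenge medium subcultured 1:10 into fresh BHI overnight at 37 °C. MBC is the concentration with no turbidity. At least three independent experiments.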

[15] = tested on: Enterococcus faecalis; experiment: Antibiofilm activity against Enterococcus faecalis OG1RF ATCC 47077 biofilms assessed as biofilm eradication incubated for 24 hrs followed by incubation for 24 hrs in fresh medium by Calgary biofilm device assay; type: functional
Summary of the method: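 Calgary biofilm device. Biofilms grown 24 h at 37 °C in BHI from mid-log culture diluted 1000-fold. Pegs washed and then challenged 24 h with twofold serial dilutions. Pegs moved to fresh BHI for 24 h recovery. MBEC = lowest concentration leaving no turbidity; at least three independent experiments.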

[16] = tested on: Mycobacterium tuberculosis; experiment: Antibacterial activity against Mycobacterium tuberculosis CDC1551 assessed as bacterial growth inhibition incubated for 5 days by luminescence based analysis; type: functional; details: CDC1551, 120 h, time 5 day
Summary of the method: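 Bioluminescent Mtb-lux CDC1551 reporter grown in Middlebrook 7H9 with 0.05% Tween 80, 10% OADC and kanamycin to OD600 0.4–0.8, then diluted to OD600 0.02. Added to twofold drug dilutions (0.003–200 μM). Incubated 5 days at 37 °C, 5% CO2. Luminescence read against 1% DMSO and 10 μM rifampicin controls to give % growth inhibition. MIC taken from a modified Gompertz fit.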

[17] = tested on: J774; experiment: Cytotoxicity against mouse J774 cells assessed as reduction in cell viability […] by Alamar blue assay; type: toxicity, cell-based
[18] = tested on: HepG2; experiment: Cytotoxicity against human HepG2 cells assessed as reduction in cell viability […] by Alamar blue assay; type: toxicity, cell-based

SMILES	MIC [1]	MIC [2]	MIC [3]	MIC [4]	MBC [6]	MBEC [7]	Activity [8]	MIC [9]	MBC [12]	MBEC [13]	other results
Oc1cc(Cl)cc2nc3c(Oc4ccccc4)cccc3nc12	3.13 µM (≈ 1.01 µg/mL)	3.13 µM (≈ 1.01 µg/mL)	3.13 µM (≈ 1.01 µg/mL)	–	–	–	–	–	–	–	–
Oc1c(Br)cc(Br)c2nc3cc(Cl)ccc3nc12	0.1 µM (≈ 0.0388 µg/mL)	–	–	–	–	–	–	–	–	–	–
Oc1cc(Cl)cc2nc3ccc(I)cc3nc12	0.78 µM (≈ 0.278 µg/mL)	1.56 µM (≈ 0.556 µg/mL)	–	3.13 µM (≈ 1.12 µg/mL)	37.5 µM (≈ 13.4 µg/mL)	37.5 µM	1.9%	–	–	–	IC50 [5]: 100 µM
Oc1cc(Cl)cc2nc3ccc(F)cc3nc12	6.25 µM (≈ 1.55 µg/mL)	–	–	–	–	–	–	–	–	–	–
Cc1cccc2nc3c(O)cc(Cl)cc3nc12	–	–	[…]	3.13 µM (≈ 0.766 µg/mL)	–	–	–	–	–	–	–
Oc1c(Br)c(Cl)c(Br)c2nc3ccc(Br)cc3nc12	–	1.56 µM (≈ 0.729 µg/mL)	0.1 µM (≈ 0.0467 µg/mL)	0.3 µM (≈ 0.14 µg/mL)	12.5 µM (≈ 5.84 µg/mL)	12.5 µM	5.1%	0.78 µM (≈ 0.365 µg/mL)	4.69 µM (≈ 2.19 µg/mL)	–	MBC [10]: 6.25 µM (≈ 2.92 µg/mL); MBEC [11]: 6.25 µM
c1ccc(CN(CCN(Cc2ccccn2)Cc2ccccn2)Cc2ccccn2)nc1	46.9 µM (≈ 19.9 µg/mL)	46.9 µM (≈ 19.9 µg/mL)	–	–	250 µM (≈ 106 µg/mL)	>2000 µM	<= 1%	46.9 µM (≈ 19.9 µg/mL)	188 µM (≈ 79.8 µg/mL)	>2000 µM	MBEC [11]: >2000 µM; MBC [14]: 500 µM (≈ 212 µg/mL); MBEC [15]: >2000 µM
Oc1c(Br)c(Cl)c(Br)c2nc3ccc(F)cc3nc12	0.15 µM (≈ 0.061 µg/mL)	0.2 µM (≈ 0.0813 µg/mL)	–	0.78 µM (≈ 0.317 µg/mL)	12.5 µM (≈ 5.08 µg/mL)	–	<= 1%	–	3.13 µM (≈ 1.27 µg/mL)	–	MIC [16]: 1.71 µM (≈ 0.695 µg/mL); IC50 [5]: > 25 µM; IC50 [17]: > 200 µM; IC50 [18]: > 200 µM; MBC [10]: 12.5 µM (≈ 5.08 µg/mL); MBEC [11]: 12.5 µM
Cc1cccc2nc3c(O)c(Br)c(SCCO)c(Br)c3nc12	6.25 µM (≈ 2.78 µg/mL)	6.25 µM (≈ 2.78 µg/mL)	–	12.5 µM (≈ 5.55 µg/mL)	–	–	–	–	–	–	–
Cc1c(Br)ccc2nc3c(O)c(Br)c(Cl)c(Br)c3nc12	0.59 µM (≈ 0.284 µg/mL)	–	0.1 µM (≈ 0.0481 µg/mL)	≤ 0.05 µM	75 µM (≈ 36.1 µg/mL)	75 µM	27%	0.05 µM (≈ 0.0241 µg/mL)	2.35 µM (≈ 1.13 µg/mL)	0.2 µM	MIC [16]: 0.88 µM (≈ 0.424 µg/mL); IC50 [17]: > 200 µM; IC50 [18]: > 200 µM; MBC [14]: 1.56 µM (≈ 0.751 µg/mL); MBEC [15]: 0.78 µM
CCCCCCCCCC(=O)N[C@@H](Cc1c[nH]c2ccccc12)C(=O)N[C@H](CC(N)=O)C(=O)N[C@@H](CC(=O)O)C(=O)N[C@@H]1C(=O)NCC(=O)N[C@@H](CCCN)C(=O)N[C@@H](CC(=O)O)C(=O)N[C@H](C)C(=O)N[C@@H](CC(=O)O)C(=O)NCC(=O)N[C@H](CO)C(=O)N[C@@H]([C@H](C)CC(=O)O)C(=O)N[C@@H](CC(=O)c2ccccc2N)C(=O)O[C@@H]1C	–	–	–	–	–	>2000 µM	–	–	375 µM (≈ 608 µg/mL)	93.8 µM	–
Oc1cc(Cl)cc2nc3ccc(Br)cc3nc12	9.38 µM (≈ 2.9 µg/mL)	–	> 50 µM	> 50 µM	–	–	–	–	–	–	–
Oc1cccc2nc3ccccc3nc12	50 µM (≈ 9.81 µg/mL)	50 µM (≈ 9.81 µg/mL)	37.5 µM (≈ 7.36 µg/mL)	> 50 µM	–	–	–	> 50 µM	–	–	–
Oc1c(Br)c(Cl)c(Br)c2nc3ccc(I)cc3nc12	0.15 µM (≈ 0.0772 µg/mL)	–	0.3 µM (≈ 0.154 µg/mL)	–	12.5 µM (≈ 6.43 µg/mL)	–	3%	1.56 µM (≈ 0.802 µg/mL)	4.69 µM (≈ 2.41 µg/mL)	3.13 µM	MBC [10]: 6.25 µM (≈ 3.21 µg/mL); MBEC [11]: 6.25 µM
Cc1ccc2nc3c(O)cc(Cl)cc3nc2c1C	2.35 µM (≈ 0.608 µg/mL)	2.35 µM (≈ 0.608 µg/mL)	2.35 µM (≈ 0.608 µg/mL)	3.13 µM (≈ 0.81 µg/mL)	–	–	–	12.5 µM (≈ 3.23 µg/mL)	–	–	–
Cc1cccc2nc3c(O)c(Br)cc(Br)c3nc12	0.3 µM (≈ 0.11 µg/mL)	–	–	–	–	–	–	–	–	–	–
Cc1ccc2nc3c(O)c(Br)c(Cl)c(Br)c3nc2c1C	0.05 µM (≈ 0.0208 µg/mL)	–	≤ 0.05 µM	0.08 µM (≈ 0.0333 µg/mL)	–	–	<= 1%	0.2 µM (≈ 0.0833 µg/mL)	0.78 µM (≈ 0.325 µg/mL)	0.3 µM	MIC [16]: 3.62 µM (≈ 1.51 µg/mL); IC50 [17]: > 200 µM; IC50 [18]: > 200 µM; MBC [10]: 3.13 µM (≈ 1.3 µg/mL)
Oc1c(Br)c(Cl)c(Br)c2nc3c(Br)cccc3nc12	–	0.2 µM (≈ 0.0935 µg/mL)	0.1 µM (≈ 0.0467 µg/mL)	0.15 µM (≈ 0.0701 µg/mL)	3.13 µM (≈ 1.46 µg/mL)	6.25 µM	<= 1%	–	–	0.3 µM	MIC [16]: 3.91 µM (≈ 1.83 µg/mL); IC50 [5]: 100 µM; IC50 [17]: > 200 µM; IC50 [18]: > 200 µM; MBEC [11]: […]; MBC [14]: 6.25 µM (≈ 2.92 µg/mL)
O=C(O)CN(CCN(CC(=O)O)CC(=O)O)CC(=O)O [EDETIC ACID]	–	125 µM (≈ 36.5 µg/mL)	–	–	–	>2000 µM	<= 1%	500 µM (≈ 146 µg/mL)	–	–	MBC [14]: > 2000 µM; MBEC [15]: >2000 µM
